Assay results pooled from the literature.
Protocols differ between the studies behind these lines.
D14: D14 (Arabidopsis thaliana, UniProt Q9SQR3)
AMY2: Pancreatic alpha-amylase (AMY2, Sus scrofa, UniProt P00690)

SMILES	target	test	conditions	quantity	value
CC1=CC(O/C=C2/C(=O)OC3c4ccccc4CC23)OC1=O (racemic)	D14	thermal stability, DSF	10 µM	ΔTm	-7.04 °C
C1=C/COCc2cc(ccc2OCCN2CCCC2)Nc2nccc(n2)-c2cccc(c2)COC/1	MAP kinase-activated protein kinase 5 (MAPKAPK5, Homo sapiens, UniProt Q8IW41)	binding	0.1 µM	remaining binding	75%
Cc1cc(O)c(-c2ccc([C@@H](C)CN(C)C)cc2)c2c1[nH]c(=O)c1sccc12	Ribosomal protein S6 kinase alpha-1, C-terminal kinase domain (RPS6KA1, Homo sapiens, UniProt Q15418)	enzyme activity, inhibitor	0.1 µM	inhibition	-4.95%
CC1=C(/C=C/C(C)=C/C=O)C(C)(C)C[C@H](O)C1	D14	thermal stability, DSF	50 µM	ΔTm	-3.04 °C
O=c1c(O)c(-c2ccc(O)c(O)c2)oc2c(Br)c(O)c(Br)c(O)c12	AMY2	enzyme activity, inhibitor	50 µM, 30 min	inhibition	70.2%
C#Cc1cc(-c2cc(Nc3nc(N[C@@H](C)c4ccc(F)cn4)ncc3Cl)n[nH]2)ccc1C=O	Ribosomal protein S6 kinase alpha-1 (RPS6KA1, Homo sapiens, UniProt Q15418)	enzyme activity, inhibitor	0.2 µM	inhibition	56.8%
O=c1cc(-c2ccc(O)cc2)oc2c(Br)c(O)c(Br)c(O)c12	AMY2	enzyme activity, inhibitor	50 µM	inhibition	69.3%
CCCCC(=O)Nc1ccc(-c2ccc3ncn(CCC)c(=O)c3c2)cn1	Tyrosine-protein kinase Fer (FER, Homo sapiens, UniProt P16591)	binding, competition with immobilised ligand	0.5 µM	remaining binding	100%
CC1=C(/C=C/C(C)=C/C=O)C(C)(C)CCC1	D14	thermal stability, DSF	100 µM	ΔTm	-9.02 °C
O=c1cc(-c2ccc(O)c(O)c2)oc2cc(O)cc(O)c12	AMY2	enzyme activity, inhibitor	50 µM, 30 min	inhibition	97.5%
